Assay outcomes (PubChem)
TAAR1 antag = antagonists of human TAAR1 | inhibition, % at 3 µM | CHO RD-HGA16 TAAR1, Fluo-8 calcium fluorescence, antagonist | AID 624466 | Q96RJ0 | hit rate 1.5% among 360,000;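 active = inhibition above a per-plate cutoff, the mean inhibition of test compounds on that plate plus 3 SD, cut at about 49% in these data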;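 also: 0% = DMSO plus EC80 beta-PEA response and 100% = DMSO alone without agonist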
Target sequence (Q96RJ0 whole entry, looked up): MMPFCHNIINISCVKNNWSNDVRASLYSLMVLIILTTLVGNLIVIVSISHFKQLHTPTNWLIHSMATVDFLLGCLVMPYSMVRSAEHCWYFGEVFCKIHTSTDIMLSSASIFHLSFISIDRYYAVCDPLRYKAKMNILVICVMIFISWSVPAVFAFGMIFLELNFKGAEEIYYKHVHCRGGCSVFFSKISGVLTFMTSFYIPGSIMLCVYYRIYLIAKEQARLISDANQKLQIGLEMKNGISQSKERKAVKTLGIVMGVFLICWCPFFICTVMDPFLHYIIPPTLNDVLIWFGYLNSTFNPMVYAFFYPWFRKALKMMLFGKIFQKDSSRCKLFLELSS
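Assay system: CHO-derived RD-HGA16 cells stably expressing human TAAR1 plus Gα16. Timing: 140 s kinetic read after compound, 140 s after agonist. Technique: kinetic Fluo-8 calcium fluorescence measurement. Measure: % inhibition of agonist calcium response.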
V1aR counter = V1a receptor agonism, counter-screen for OXTR agonists; activation, % at 3 µM; CHO-V1R cells, Fluo-8 calcium fluorescence, agonist mode; 0% DMSO, 100% 3 nM vasopressin; hit rate 0.25% among 320,000;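 active = activation above the mean activation of all tested compounds plus 3 SD, per screening run, cut at about 20% in these data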;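 also: signal is peak over basal fluorescence ratio across a 100 second FLIPR read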
TAAR1 ag = agonists of human TAAR1; CHO RD-HGA16 TAAR1, Fluo-8 calcium fluorescence; vehicle wells 0%, saturating PEA agonist 100%; activation, % at 3 µM; hit rate 0.99% among 360,000; AID 624467;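 active = activation above the mean activation of all test compounds in the run plus 3 SD, cut at about 38% in these data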
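Repeats: no replicates (n 1) | Material: CHO-derived RD-HGA16 cells with stable Gα16 and human TAAR1 | Technique: Kinetic Fluo-8 calcium fluorescence | Schedule: 17-24 h seeding, 75 min 37 °C dye, 30 min RT | Evaluation: % activation from peak over basal fluorescence ratio, DMSO-to-PEA scaled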
OXTR potentiate = human OXTR potentiation | AID 2445 | hit rate 0.061% among 320,000 | P30559 | CHO-OTR cells, Fluo-8 calcium fluorescence, potentiator mode; 0% = oxytocin EC15, 100% = EC100 | activation, % at 3 µM;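 active = activation above that plate's cutoff, the mean activation of tested compounds plus 3 SD, cut at about 6.6% in these data, passing the limit was not always enough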;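 also: 100% uses oxytocin at 75 nM as the full agonist control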
Target sequence (P30559 whole entry, looked up): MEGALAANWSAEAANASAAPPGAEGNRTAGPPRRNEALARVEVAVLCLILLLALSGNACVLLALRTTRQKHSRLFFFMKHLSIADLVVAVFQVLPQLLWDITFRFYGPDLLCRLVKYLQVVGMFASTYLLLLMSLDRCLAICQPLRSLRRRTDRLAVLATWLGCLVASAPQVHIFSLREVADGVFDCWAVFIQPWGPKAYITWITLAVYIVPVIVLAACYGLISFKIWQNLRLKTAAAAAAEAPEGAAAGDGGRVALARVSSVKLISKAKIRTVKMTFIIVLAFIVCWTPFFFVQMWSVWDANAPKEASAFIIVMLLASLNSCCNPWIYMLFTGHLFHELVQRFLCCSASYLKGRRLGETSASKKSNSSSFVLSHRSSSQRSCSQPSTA
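System: human OTR in CHO cells / Also added: sub-maximal oxytocin, roughly EC15 / Control set: EC15 oxytocin low, 75 nM oxytocin high / Schedule: 6 min compound pre-incubation at room temperature, 100 s kinetic read / Compound: single-point 3.0 µM / Replication: singlicate / Technique: Fluo-8 calcium dye fluorescence / Read-out basis: % activation of max/min ratio relative to oxytocin controls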
OXTR agonist = activates the human oxytocin receptor; hit rate 0.32% among 320,000; P30559; AID 2435; CHO-OTR cells, Fluo-8 calcium fluorescence; normalized: DMSO 0%, oxytocin 100%; activation, % at 3 µM;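 active = activation above the mean of all tested compounds plus 3 SD, cutoff set per screening run, cut at about 20% in these data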;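 also: peak over basal fluorescence ratio from a 100 s FLIPR kinetic read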
TAAR1 nonsel count = nonselective antagonist in TAAR1 antagonist counter-screen. inhibition, % at 3 µM. shares compounds with TAAR1 antag. hit rate 77% among 2,400. counterscreen cell line, calcium fluorescence, antagonist mode; in the data active = inhibition above about 22%;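 also: CHO-Ga16 host cells stimulated with ATP at an EC80 level; 0% = agonist EC80 plus vehicle and 100% = vehicle without agonist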
TAAR1 antag conf = confirmation of human TAAR1 antagonists. shares compounds with TAAR1 antag. TAAR1-expressing cells, fluorescence antagonist read-out. inhibition, % at 3 µM. hit rate 40% among 2,400. AID 651785; in the data active = inhibition above about 49%;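 also: CHO-Ga16 host cells challenged with agonist PEA near its EC80; 0% = agonist at EC80 plus vehicle and 100% = vehicle with no agonist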
Ga16 nonsel ag = counter-screen for TAAR1 antagonists: nonselective Ga16 agonists; Ga16-expressing cells, calcium fluorescence, agonist counterscreen; shares compounds with TAAR1 antag; activation, % at 3 µM; hit rate 18% among 2,400; AID 651953; in the data active = activation above about 12%;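 also: 0% = vehicle wells and 100% = saturating stimulus response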
TAAR1 ag count = TAAR1 agonism, antagonist counter-screen; AID 651955; shares compounds with TAAR1 antag; hit rate 2% among 2,400; hTAAR1 cell line, fluorescence activation, agonist mode; activation, % at 3 µM; in the data active = activation above about 37%;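 also: CHO cells stably expressing TAAR1 with calcium dye readout; 0% = DMSO vehicle and 100% = full agonist response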
* = called active by the depositor; nt = not tested or not shown. Rows were chosen to be rich in hits. Some 2.3% of all compounds tested hit in one or more screens of this group.

SMILES | TAAR1 antag | V1aR counter | TAAR1 ag | OXTR potentiate | OXTR agonist | TAAR1 nonsel count | TAAR1 antag conf | Ga16 nonsel ag | TAAR1 ag count
COc1cc(C2CC(c3cccs3)=NN2C(=O)CCl)ccc1OC(F)F (stereo not given) | -9 | 2 | -2 | 0 | 2 | nt | nt | nt | nt
COc1ccc(C(=O)Oc2cccc(Nc3ncnc4ccccc34)c2)cc1OC | 69* | 9 | 12 | -21 | 12 | 43* | 54* | 12* | 5
Cc1ccc(C(=O)Nc2cccc(C(F)(F)F)c2)cc1Nc1cnccn1 | -6 | -1 | 5 | -7 | -1 | nt | nt | nt | nt
C=CCN1C[C@H](COC(=O)c2cccc(OC)c2)Oc2cccc(F)c2S1(=O)=O | 79* | nt | 9 | nt | nt | 41* | 56* | 12* | 9
COc1ccc(-c2cc(C(=O)N3CCCC3)c3ccccc3n2)cc1 | 16 | 3 | 7 | -1 | 0 | nt | nt | nt | nt
O=C(Nc1c2c(nn1-c1ccccc1)CS(=O)C2)c1ccc(S(=O)(=O)N2CCOCC2)cc1 (stereo not given) | 51* | 1 | 2 | -1 | 1 | 5 | 0 | 2 | 7
CCCNc1c(NC(C)=O)c(=O)oc2ccccc12 | 13 | 0 | -2 | -7 | 1 | nt | nt | nt | nt
O=C(Nc1ccccc1C(=O)Nc1ccccc1C(=O)NCc1ccco1)c1ccco1 | 69* | 2 | 9 | -4 | 0 | 25* | 49* | 10 | 8
O=C(/C=C1\C(=O)Nc2ccccc21)/C=C1\C(=O)Nc2ccccc21 | 60* | nt | 34 | nt | nt | 35* | 36 | 8 | 24
Cc1ccc(OCC(=O)NNc2c3ccccc3nc3ccccc23)cc1 | 70* | 10 | 7 | -3 | -1 | 33* | 49* | 7 | 6
COc1cc(C)ccc1NC(=O)Cc1csc(NC(=O)Nc2ccccc2OC)n1 | 66* | 0 | 11 | -13 | 2 | 34* | 53* | 9 | 10
O=C(CN1C(=O)C2CC=CCC2C1=O)Nc1nc(-c2ccc(F)c(F)c2)cs1 (stereo not given) | 73* | 4 | 27 | -8 | 4 | 31* | 55* | 14* | 19
C/C(=N/N=C/c1ccc(N(C)C)cc1)c1ccccc1 | 0 | 1 | 6 | 1 | -1 | nt | nt | nt | nt
CCOc1cc(C(=S)N2CCOCC2)ccc1OC(=O)c1ccccc1 | 0 | 4 | 0 | -3 | -2 | nt | nt | nt | nt
CCOc1ccc(C2/C(=C(/O)c3ccc4c(c3)CC(C)O4)C(=O)C(=O)N2CC2CCCO2)cc1 (stereo not given) | -3 | nt | 0 | nt | nt | nt | nt | nt | nt
CC(=O)c1cccc(NC(=O)c2cccc3c(-c4cccc(C(N)=O)c4)coc23)c1 | 85* | nt | 13 | nt | nt | 42* | 56* | 13* | 11
COc1cc2cc(CN(CCCN3CCOCC3)C(=O)Nc3ccccc3F)c(=O)[nH]c2cc1OC | 5 | 0 | 2 | -6 | 0 | nt | nt | nt | nt
CCc1nc2ccc(C(=O)Nc3ccc(NC(C)=O)cc3)cn2c1N(C)CCC(C)C | 30 | nt | 17 | nt | nt | nt | nt | nt | nt
COc1ccccc1NC(=O)Cn1nnc(-c2ccccc2NC(=O)c2ccco2)n1 | 56* | 3 | 13 | -17 | 0 | 21 | 35 | 9 | 13
CCCNC(=O)Cn1c(=O)/c(=C/c2ccc(-c3cccc([N+](=O)[O-])c3)o2)s/c1=C\C(=O)C(C)(C)C | 6 | nt | 2 | nt | nt | nt | nt | nt | nt
CCCCCCSc1ccc(-c2nc3ccc(Cl)cn3c2NCCCC)cc1OC | 15 | 1 | 1 | -4 | 0 | nt | nt | nt | nt
C/C(=N\NC(=O)CSCc1ccc(Cl)cc1)c1ccc2c(c1)OCCO2 | -1 | 6 | 15 | -22 | 7 | nt | nt | nt | nt
COC(=O)c1cccc(Nc2nc(-c3cccnc3)nc3ccccc23)c1 | 67* | -2 | 17 | -6 | -2 | 27* | 39 | 5 | 5
COc1ccc(NC(=O)CC2C(=O)N(C)C(=S)N2CCc2ccccc2F)cc1 (stereo not given) | 57* | 6 | 21 | -30 | 3 | 37* | 56* | 12* | 14
COc1ccc(-c2ccc(CN3C(C(C)C)C(=O)N(Cc4cn(CCC5OCCCO5)nn4)CCS3(=O)=O)cc2)cc1OC (stereo not given) | -17 | nt | 7 | nt | nt | nt | nt | nt | nt
SMILES | TAAR1 antag | V1aR counter | TAAR1 ag | OXTR potentiate | OXTR agonist | TAAR1 nonsel count | TAAR1 antag conf | Ga16 nonsel ag | TAAR1 ag count
COc1ccc(/C=N/NC(=O)c2nc(-c3ccccc3)cc(-c3ccccc3)n2)cc1 | 56* | 0 | 16 | -3 | 0 | 25* | 42 | 5 | 4
CC(C)CCN1C(=O)c2ccccc2C1c1nnnn1Cc1ccccc1 (stereo not given) | 21 | nt | 8 | nt | nt | nt | nt | nt | nt
O=C(NCCCCc1ccccc1)c1cccc(NC(=O)C2CCCCC2)c1 | 61* | nt | 6 | nt | nt | 30* | 36 | 8 | 5
O=C(Nc1ccc(F)cc1)c1c(Cl)nc2ccccn12 | -1 | -1 | 4 | -10 | 0 | nt | nt | nt | nt
O=C(NCc1ccccc1)C(c1ccc(F)cc1)N(Cc1ccco1)C(=O)c1ccccn1 (stereo not given) | 40 | 17 | 16 | -8 | -1 | nt | nt | nt | nt
Cc1cc(C(C)(C)C)c(O)c(C(C)(C)C)c1 | -14 | 2 | 2 | -5 | 0 | nt | nt | nt | nt
CCOc1cc(C(=S)N2CCOCC2)ccc1OC(=O)c1cccc(C)c1 | 66* | 0 | 9 | -9 | -2 | 31* | 48 | 5 | 1
O=C(COC(=O)c1ccccc1O)Nc1cc(S(=O)(=O)N2CCCCCC2)ccc1Cl | -27 | 0 | 1 | -3 | -1 | nt | nt | nt | nt
CCN(CC)S(=O)(=O)c1ccc(N2CCOCC2)c(NC(=O)c2cc(-c3ccccn3)nc3ccccc23)c1 | 71* | nt | 18 | nt | nt | 27* | 52* | 8 | 11
CCOc1ccccc1N1CCN(C(=O)c2cc(-c3cc(OC)ccc3OC)nc3ccccc23)CC1 | 73* | 2 | 4 | -9 | 0 | 21 | 43 | 6 | 4
CCN(CC)c1ccc(C(=O)NNC(=O)C2CCN(c3ncnc4sc(C)c(C)c34)CC2)cc1 | 56* | nt | 8 | nt | nt | 26* | 35 | 8 | 15
COc1ccccc1NC(=O)/C=C/c1cc([N+](=O)[O-])ccc1OC(F)F | -8 | -1 | -3 | -2 | 0 | nt | nt | nt | nt
COc1ccccc1N(C)S(=O)(=O)c1ccc(C(=O)Nc2ccc3nc(C)sc3c2)cc1 | 43 | 4 | 7 | -11 | 3 | nt | nt | nt | nt
FC(F)Oc1ccc(-c2csc(=Nc3cccnc3)n2CC2CCCO2)cc1 (stereo not given) | 57* | 7 | 13 | -10 | 5 | 37* | 44 | 8 | 6
CCN(CC)S(=O)(=O)c1ccc(N2CCOCC2)c(NC(=O)c2cccc(C#N)c2)c1 | 104* | 0 | -3 | -2 | 1 | 8 | 2 | 0 | 5
